Assay results reported in ChEMBL document CHEMBL3352718, “CB2-selective cannabinoid receptor ligands: synthesis, pharmacological evaluation, and molecular modeling investigation of 1,8-Naphthyridin-2(1H)-one-3-carboxamides” (J Med Chem, 2014).

What follows are compounds tested against Cannabinoid receptor 1 (Homo sapiens, UniProt P21554) (assay: Displacement of [3H]CP-55,940 from human recombinant CB1R expressed in HEK-293 cells after 90 mins by liquid scintillation counting). Settings: not given.
Sequence of Cannabinoid receptor 1 (P21554 whole entry): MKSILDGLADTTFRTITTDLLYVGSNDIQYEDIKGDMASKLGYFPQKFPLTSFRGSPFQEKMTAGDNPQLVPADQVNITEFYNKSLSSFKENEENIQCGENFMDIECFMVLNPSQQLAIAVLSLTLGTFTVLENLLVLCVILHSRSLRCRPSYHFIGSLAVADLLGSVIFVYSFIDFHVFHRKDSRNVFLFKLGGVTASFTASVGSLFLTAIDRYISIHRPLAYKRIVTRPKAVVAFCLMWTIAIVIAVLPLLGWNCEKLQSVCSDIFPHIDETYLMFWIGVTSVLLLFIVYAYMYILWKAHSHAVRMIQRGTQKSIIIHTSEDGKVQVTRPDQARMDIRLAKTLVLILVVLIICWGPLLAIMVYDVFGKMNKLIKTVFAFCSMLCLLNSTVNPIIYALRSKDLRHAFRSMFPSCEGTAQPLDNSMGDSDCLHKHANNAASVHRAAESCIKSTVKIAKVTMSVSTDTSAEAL
Design: species or system HEK293

Q: For `CCOC(=O)CCn1c(=O)c(C(=O)NC2CCC(C)CC2)cc2cccnc21` (configuration not stated), which Ki is on record?
A: > 10000 nM

Q: How did the Ki turn out when `C[C@H]1CC[C@H](NC(=O)c2cc3cc(Br)cnc3n(Cc3ccc(F)cc3)c2=O)CC1` was run?
A: 166 nM

Q: Which Ki does the source give for `CC1CCC(NC(=O)c2cc3cc(-c4cccs4)cnc3n(Cc3ccc(F)cc3)c2=O)CC1` (configuration not stated) here?
A: 3280 nM

Q: `C[C@H]1CC[C@@H](NC(=O)c2cc3cc(Br)cnc3n(Cc3ccc(F)cc3)c2=O)CC1` was tested. Which Ki did it give?
A: 121 nM

Q: For `CC1CCC(NC(=O)c2cc3cc(Br)cnc3n(Cc3ccc(F)cc3)c2=O)CC1` (configuration not stated), which Ki is on record?
A: 96.1 nM

Q: With `CC1CCC(NC(=O)c2cc3cc(-c4ccc(F)cc4)cnc3n(CCN3CCOCC3)c2=O)CC1` (configuration not stated) as the compound, how does the Ki read?
A: 66.7 nM

Q: With `CC1CCC(NC(=O)c2cc3cccnc3n(CCCCCO)c2=O)CC1` (configuration not stated) as the compound, how does the Ki read?
A: > 10000 nM

Q: Which Ki does the source give for `CC1CCC(NC(=O)c2cc3cc(-c4ccco4)cnc3n(Cc3ccc(F)cc3)c2=O)CC1` (configuration not stated) here?
A: 3440 nM

Q: How did the Ki turn out when `COC(=O)CCCCn1c(=O)c(C(=O)NC2CCC(C)CC2)cc2cccnc21` (configuration not stated) was run?
A: > 10000 nM

Q: For `CC1CCC(NC(=O)c2cc3cccnc3n(CCCCC(=O)O)c2=O)CC1` (configuration not stated), which Ki is on record?
A: > 10000 nM

Q: For `CC1CCC(NC(=O)c2cc3cc(Br)cnc3n(CCN3CCOCC3)c2=O)CC1` (configuration not stated), which Ki is on record?
A: 750 nM

Q: Which Ki does the source give for `C[C@H]1CC[C@H](NC(=O)c2cc3cc(-c4ccco4)cnc3n(Cc3ccc(F)cc3)c2=O)CC1` here?
A: > 10000 nM

Q: With `CC1CCC(NC(=O)c2cc3cc(-c4ccc(F)cc4)cnc3n(Cc3ccc(F)cc3)c2=O)CC1` (configuration not stated) as the compound, how does the Ki read?
A: > 10000 nM

Q: How did the Ki turn out when `CC1CCC(NC(=O)c2cc3cc(-c4cccs4)cnc3n(CCN3CCOCC3)c2=O)CC1` (configuration not stated) was run?
A: 32.7 nM

Q: How did the Ki turn out when `CC1CCC(NC(=O)c2cc3cccnc3n(CCCCCCO)c2=O)CC1` (configuration not stated) was run?
A: > 10000 nM

Each compound was assayed against T1, Cannabinoid receptor 2 (Homo sapiens, UniProt P34972) (assay: Antagonist activity at human recombinant CB2R expressed in WIN-55212-stimulated U2OS cells assessed as increase in forskolin-mediated cAMP level after 30 mins by time-resolved fluorescence assay). Settings: read-out: IC50.
T1 sequence (P34972 whole entry): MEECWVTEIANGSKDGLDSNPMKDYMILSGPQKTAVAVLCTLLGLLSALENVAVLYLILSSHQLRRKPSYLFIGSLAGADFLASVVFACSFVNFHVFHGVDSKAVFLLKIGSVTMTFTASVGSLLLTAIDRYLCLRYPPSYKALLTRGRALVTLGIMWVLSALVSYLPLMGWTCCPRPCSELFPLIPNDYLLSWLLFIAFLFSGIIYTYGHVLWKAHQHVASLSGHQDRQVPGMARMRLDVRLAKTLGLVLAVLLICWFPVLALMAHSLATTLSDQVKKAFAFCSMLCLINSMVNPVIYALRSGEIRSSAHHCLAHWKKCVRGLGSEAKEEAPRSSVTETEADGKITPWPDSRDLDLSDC
Assay type: functional, cell-based

Q: How did the IC50 turn out when `CC1CCC(NC(=O)c2cc3cc(Br)cnc3n(CCN3CCOCC3)c2=O)CC1` (configuration not stated) was run?
A: 59.6 nM

Same assay, conditions: u2os

Q: `CC1CCC(NC(=O)c2cc3cc(Br)cnc3n(Cc3ccc(F)cc3)c2=O)CC1` (configuration not stated) was tested. Which IC50 did it give?
A: ND(Insoluble)

These compounds were tested against T1, Cannabinoid receptor 2 (assay: Displacement of [3H]CP-55,940 from human recombinant CB2R expressed in HEK-293 cells after 90 mins by liquid scintillation counting). Settings: not given.
Design: species or system HEK293

Q: How did the IC50 turn out when `CC1CCC(NC(=O)c2cc3cccnc3n(Cc3ccc(F)cc3)c2=O)CC1` (configuration not stated) was run?
A: 1.37 nM

Q: Which Ki does the source give for `CCOC(=O)CCn1c(=O)c(C(=O)NC2CCC(C)CC2)cc2cccnc21` (configuration not stated) here?
A: 176 nM

Q: How did the Ki turn out when `C[C@H]1CC[C@H](NC(=O)c2cc3cc(Br)cnc3n(Cc3ccc(F)cc3)c2=O)CC1` was run?
A: 1.12 nM

Q: `CC1CCC(NC(=O)c2cc3cc(-c4cccs4)cnc3n(Cc3ccc(F)cc3)c2=O)CC1` (configuration not stated) was tested. Which Ki did it give?
A: 1.85 nM

Q: `C[C@H]1CC[C@@H](NC(=O)c2cc3cc(Br)cnc3n(Cc3ccc(F)cc3)c2=O)CC1` was tested. Which Ki did it give?
A: 0.12 nM

Q: How did the IC50 turn out when `CC1CCC(NC(=O)c2cc3cc(Br)cnc3n(Cc3ccc(F)cc3)c2=O)CC1` (configuration not stated) was run?
A: 0.72 nM

Q: And the Ki?
A: 0.18 nM

Q: With `CC1CCC(NC(=O)c2cc3cc(-c4ccc(F)cc4)cnc3n(CCN3CCOCC3)c2=O)CC1` (configuration not stated) as the compound, how does the Ki read?
A: 0.68 nM

Q: How did the Ki turn out when `CC1CCC(NC(=O)c2cc3cccnc3n(CCCCCO)c2=O)CC1` (configuration not stated) was run?
A: 3.6 nM

Q: `CC1CCC(NC(=O)c2cc3cc(-c4ccco4)cnc3n(Cc3ccc(F)cc3)c2=O)CC1` (configuration not stated) was tested. Which Ki did it give?
A: 0.67 nM

Q: Which Ki does the source give for `COC(=O)CCCCn1c(=O)c(C(=O)NC2CCC(C)CC2)cc2cccnc21` (configuration not stated) here?
A: 27.1 nM

Q: For `CC1CCC(NC(=O)c2cc3cccnc3n(CCCCC(=O)O)c2=O)CC1` (configuration not stated), which Ki is on record?
A: 1340 nM

Q: `CC1CCC(NC(=O)c2cc3cc(Br)cnc3n(CCN3CCOCC3)c2=O)CC1` (configuration not stated) was tested. Which Ki did it give?
A: 1.26 nM

Q: For `C[C@H]1CC[C@H](NC(=O)c2cc3cc(-c4ccco4)cnc3n(Cc3ccc(F)cc3)c2=O)CC1`, which Ki is on record?
A: 94.2 nM

Q: For `CC1CCC(NC(=O)c2cc3cc(-c4ccc(F)cc4)cnc3n(Cc3ccc(F)cc3)c2=O)CC1` (configuration not stated), which Ki is on record?
A: 2.17 nM

Q: Which Ki does the source give for `CC1CCC(NC(=O)c2cc3cc(-c4cccs4)cnc3n(CCN3CCOCC3)c2=O)CC1` (configuration not stated) here?
A: 0.17 nM

Q: Which Ki does the source give for `CC1CCC(NC(=O)c2cc3cccnc3n(CCCCCCO)c2=O)CC1` (configuration not stated) here?
A: 18 nM

What follows are compounds tested against T1, Cannabinoid receptor 2 (assay: Agonist activity at human recombinant CB2R expressed in U2OS cells assessed as beta-arrestin-GFP binding to receptor […] by fluorescent microscopy). Settings: not given.
Assay type: cell-based

Q: With `CC1CCC(NC(=O)c2cc3cccnc3n(Cc3ccc(F)cc3)c2=O)CC1` (configuration not stated) as the compound, how does the EC50 read?
A: 29.6 nM

Q: For `CC1CCC(NC(=O)c2cc3cccnc3n(CCN3CCOCC3)c2=O)CC1` (configuration not stated), which EC50 is on record?
A: 17.6 nM

The compounds below were run against T1, Cannabinoid receptor 2 (assay: Agonist activity at human recombinant CB2R expressed in […] U2OS cells assessed as reduction in forskolin-mediated cAMP level after 30 mins by time-resolved fluorescence assay). Settings: not given.
Assay type: functional, cell-based
How it was run: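 hCB2R-expressing U2OS cells in HBSS stimulation buffer with 0.1% BSA, 0.5 mM IBMX and 5 mM HEPES, pH 7.4, at 3000 cells/well. Cells treated with forskolin (10 μM final) and various ligand concentrations for 30 min at room temperature. cAMP measured by LANCE TR-FRET (Eu-cAMP tracer plus ULight antibody, 1 h in the dark, 615/665 nm) against a cAMP standard curve. Three experiments in triplicate.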

Q: For `CC1CCC(NC(=O)c2cc3cccnc3n(Cc3ccc(F)cc3)c2=O)CC1` (configuration not stated), which EC50 is on record?
A: 29.6 nM

Q: For `CC1CCC(NC(=O)c2cc3cccnc3n(CCN3CCOCC3)c2=O)CC1` (configuration not stated), which EC50 is on record?
A: 28 nM

The compounds below were run on HEK293 (assay: Selectivity ratio of Ki for human recombinant CB1R expressed in HEK-293 cells to Ki for human recombinant CB2R expressed in HEK-293 cells). Settings: not given.
Assay type: cell-based

Q: With `CC1CCC(NC(=O)c2cc3cccnc3n(Cc3ccc(F)cc3)c2=O)CC1` (configuration not stated) as the compound, how does the Ratio Ki read?
A: 222

Q: Which Ratio Ki does the source give for `C[C@H]1CC[C@H](NC(=O)c2cc3cc(Br)cnc3n(Cc3ccc(F)cc3)c2=O)CC1` here?
A: 148

Q: With `CC1CCC(NC(=O)c2cc3cc(-c4cccs4)cnc3n(Cc3ccc(F)cc3)c2=O)CC1` (configuration not stated) as the compound, how does the Ratio Ki read?
A: 1770

Q: How did the Ratio Ki turn out when `CCCC(C)(C)c1ccc2c(c1)OC(C)(C)[C@@H]1CC=C(C)C[C@@H]21` was run?
A: 226

Q: With `C[C@H]1CC[C@@H](NC(=O)c2cc3cc(Br)cnc3n(Cc3ccc(F)cc3)c2=O)CC1` as the compound, how does the Ratio Ki read?
A: 1010

Q: With `CC1CCC(NC(=O)c2cc3cc(Br)cnc3n(Cc3ccc(F)cc3)c2=O)CC1` (configuration not stated) as the compound, how does the Ratio Ki read?
A: 534

Q: For `CC1CCC(NC(=O)c2cc3cc(-c4ccc(F)cc4)cnc3n(CCN3CCOCC3)c2=O)CC1` (configuration not stated), which Ratio Ki is on record?
A: 98

Q: Which Ratio Ki does the source give for `CC1CCC(NC(=O)c2cc3cc(-c4ccco4)cnc3n(Cc3ccc(F)cc3)c2=O)CC1` (configuration not stated) here?
A: 5140

Q: With `CC1CCC(NC(=O)c2cc3cc(Br)cnc3n(CCN3CCOCC3)c2=O)CC1` (configuration not stated) as the compound, how does the Ratio Ki read?
A: 595

Q: How did the Ratio Ki turn out when `C[C@H]1CC[C@H](NC(=O)c2cc3cc(-c4ccco4)cnc3n(Cc3ccc(F)cc3)c2=O)CC1` was run?
A: > 106

Q: How did the Ratio Ki turn out when `CC1CCC(NC(=O)c2cc3cc(-c4cccs4)cnc3n(CCN3CCOCC3)c2=O)CC1` (configuration not stated) was run?
A: 192

Q: `CC1CCC(NC(=O)c2cc3cccnc3n(CCN3CCOCC3)c2=O)CC1` (configuration not stated) was tested. Which Ratio Ki did it give?
A: 526

Each compound was assayed against T1, Cannabinoid receptor 2 (assay: Antagonist activity at human recombinant CB2R expressed in U2OS cells assessed as inhibition of WIN-55212-induced beta-arrestin-GFP binding to receptor preincubated for 15 mins by fluorescent microscopy). Settings: not given.
Assay type: cell-based
How it was run: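 Same βarr2-GFP redistribution set-up in hCB2R U2OS cells on coverslips. […] Fixed in 4% paraformaldehyde, imaged by fluorescence microscopy. […] Three experiments in duplicate.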

Q: `CC1CCC(NC(=O)c2cc3cc(Br)cnc3n(Cc3ccc(F)cc3)c2=O)CC1` (configuration not stated) was tested. Which IC50 did it give?
A: 31.6 nM

Q: `CC1CCC(NC(=O)c2cc3cc(Br)cnc3n(CCN3CCOCC3)c2=O)CC1` (configuration not stated) was tested. Which IC50 did it give?
A: 32.1 nM
